Compound activity (PubChem)
ABCG2 inh = blocks JC-1 efflux by human ABCG2 transporter | IgMXP3 cells, flow cytometry | hit rate 0.1% among 190,000 | Q9UNQ0 | AID 1325 | inhibition, % at 6.6 µM;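 active = inhibition above 80%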
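Incubation: cells with compound and JC-1, 10 min at 25 °C, rotating, no wash / Test system: IgMXP3 (ABCG2) plus far-red-tagged CCRF-Adr (ABCB1) cells / Compound dosing: one concentration, 6.6 µM final / Also added: JC-1 fluorescent substrate / Evaluation: efflux inhibition in percent versus controls / Detection: flow cytometry, 530 nm JC-1 signal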
RGS8-Gao reg = regulators of human RGS8-Galphao interaction. response (percent of control binding), % at 10 µM. AID 1423. P09471. multiplexed bead flow cytometry, RGS8-Galphao binding; actives lie on both sides. hit rate 0.34% among 220,000; in the data active = response below about 60% or above about 140%; inactive = in between;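 note: Galphao activated as the GDP aluminium fluoride complex binding bead-coupled RGS8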
RGS4-Gao reg = human RGS4-Galphao interaction regulation; hit rate 0.33% among 220,000; Multiplexed bead flow cytometry, RGS4-Galphao binding; actives lie on both sides; P09471; binding response (% of control), % at 10 µM; in the data active = binding response below about 49% or above about 150%; inactive = in between;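 note: fluorescent Galphao activated with aluminum fluoride binding bead-coupled RGS4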
ABCB1 block = inhibitors of human ABCB1 transporter, ABCG2 counter-screen; AID 1326; inhibition, % at 6.6 µM; P08183; hit rate 0.067% among 190,000; CCRF-Adr cells, JC-1 efflux, flow cytometry; in the data active = inhibition above about 40%;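 note: higher value means more JC-1 retained so stronger ABCB1 efflux block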
RGS16-Gao HTS = modulates binding between human RGS16 and Galphao; O15492+P09471; bead-based flow cytometry RGS16-Galphao binding, fluorescence; actives lie on both sides; binding response (% of control), % at 10 µM; hit rate 0.38% among 220,000; AID 1441; call rule not given here;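 note: Galphao activated by GDP with aluminum fluoride before binding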
RGS7-Gao = human RGS7-Galphao interaction regulation | Multiplexed bead flow cytometry, RGS7-Galphao binding; actives lie on both sides | binding response (% of control), % at 10 µM | hit rate 0.35% among 220,000 | AID 1439 | P09471; in the data active = binding response below about 49% or above about 150%; inconclusive = no clear call, values can overlap the other calls; inactive = in between;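 note: fluorescent Galphao held in activated GDP-AlF4 state binding bead-coupled RGS7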
ABCB1 confirm = inhibits human ABCB1 efflux, confirmed at single point | hit rate 7% among 270 | CCRF-Adr cells, JC-1 efflux, flow cytometry | shares compounds with ABCG2 inh | inhibition, % at 6.6 µM;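 active = inhibition of pump activity above 50%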
ABCG2 single pt = confirmation of human ABCG2 transporter inhibitors, ABCB1 counter-screen; shares compounds with ABCG2 inh; inhibition, % at 6.6 µM; hit rate 6% among 270; IgMXP3 cells, JC-1 efflux, flow cytometry;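 active = inhibition above 50%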
IgMXP3 fluor = IgMXP3 autofluorescence flag for ABCG2 confirmation; shares compounds with ABCG2 inh; IgMXP3 cells, compound autofluorescence 488/530 nm, flow; stronger effect = higher value; fluorescence at 6.6 µM; hit rate 30% among 270; AID 1480;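 active = fluorescence in ABCG2-expressing cells above the plate's control-well mean plus 3 SD, cut at about 15 in these data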
CCRF autofluor = counter-screen for ABCB1 inhibitors: compound fluorescence in CCRF-Adr cells. hit rate 30% among 270. fluorescence at 6.6 µM. shares compounds with ABCG2 inh. compound autofluorescence 488/530 nm, flow cytometry; stronger effect = higher value;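 active = fluorescence beyond the plate control mean plus 3 SD, with a fluorescence-to-maximum score over 2, cut at about 25 in these data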
Hits are given with their value; n = inactive; u = inconclusive; x = not tested or not shown; + = active, no number. This is a sample that favours compounds with a hit; in the whole collection about 0.9% have one here.

SMILES	ABCG2 inh	RGS8-Gao reg	RGS4-Gao reg	ABCB1 block	RGS16-Gao HTS	RGS7-Gao	ABCB1 confirm	ABCG2 single pt	IgMXP3 fluor	CCRF autofluor
CN(C)c1ccc(/C=C2\SC(=S)N(Nc3ncc(C(F)(F)F)cc3Cl)C2=O)cc1	+	n	n	186.9	n	n	n	n	228	391
O=S(=O)(c1ccc(Cl)cc1)N1CCN=C1SCc1ccc(Cl)c(Cl)c1	85.9	n	n	n	n	n	n	n	n	n
CC(C)(C)C1CCC(=NNC(=O)C(=O)NCc2ccco2)CC1 (configuration not stated)	n	n	n	n	n	n	x	x	x	x
N#C/C(=C/c1ccc(F)cc1)S(=O)(=O)c1ccccc1	x	n	n	x	n	u	x	x	x	x
Cc1ncsc1CCOC(=O)c1ccc(Cl)cc1	n	n	n	n	n	u	x	x	x	x
COc1ccccc1-c1nc2cc3ccccc3cc2nc1-c1ccccc1	n	n	n	n	n	n	x	x	x	x
O=c1cc(CN2CCN(c3cccc(C(F)(F)F)c3)CC2)nc2sccn12	x	n	n	x	n	u	x	x	x	x
Cc1cccc(NC(=O)c2ccccc2-c2ccccc2)c1	n	n	n	n	n	u	x	x	x	x
O=c1oc2ccccc2cc1-c1nc2c(s1)CCCC2	n	n	n	n	n	n	n	n	n	n
CC(NC(=O)COC(=O)Cc1ccsc1)C1CC2CCC1C2 (configuration not stated)	132.0	n	n	n	n	n	n	n	n	n
O=C(NCc1ccccn1)c1cn(-c2ccccc2)nc1-c1ccc(Cl)cc1	82.6	n	n	n	n	n	n	n	22.1	149
N=c1oc2c3c4c(cc2cc1C(=O)Nc1ccccc1)CCCN4CCC3	+	n	n	131.2	n	n	n	n	625	666
CC(C)n1c(O)c(N=NC(=O)Cn2ccc(C(F)(F)F)n2)c2ccccc21	88.8	n	n	n	n	n	n	n	n	28
Cc1nnsc1SCCNC(=O)Nc1ccc(Cl)cc1	n	n	n	n	n	u	x	x	x	x
Cc1nc2cc(-c3cccc(F)c3)nn2c(N2CCN(C(=O)c3ccco3)CC2)c1C	90.7	n	n	63.4	n	n	51.5	50.2	n	n
Cc1cc(NC(=O)CN2C(=O)[C@@H]3[C@H](C2=O)[C@@H]2C[C@H]3C(Br)C2Br)no1 (some centres not stated)	x	n	n	x	n	u	x	x	x	x
COc1ccc([N+](=O)[O-])cc1NC(=O)C(C)Sc1ccc(C)cc1 (configuration not stated)	81.7	n	n	n	n	n	n	n	n	n
CN=C(Nc1cccc(Cl)c1)SC1CC(=O)N(c2ccc(OC)cc2)C1=O (configuration not stated)	n	n	n	n	n	n	x	x	x	x
O=C1S/C(=C/c2ccc(N3CCOCC3)o2)C(=O)N1Cc1c(F)cccc1Cl	135.9	n	n	n	n	n	n	n	248	49.4
O=C(N/N=C/c1cccc2cccnc12)c1ccccc1O	x	n	n	x	n	u	x	x	x	x
N=c1occ(C(=O)c2cc(F)ccc2O)cc1C(=O)NC1CCCCC1	n	n	n	n	n	n	x	x	x	x
CCc1cccc(NC(=S)N(CCOC)C(C)c2ccco2)c1 (configuration not stated)	x	n	n	x	n	u	x	x	x	x
Cc1cccc(Oc2cc([N+](=O)[O-])cc3c2C(=O)Nc2ccccc2O3)c1	n	n	n	n	n	n	x	x	x	x
Cc1oc2c(C)c3oc(=O)c4c(c3cc2c1C)CCCC4	n	n	n	n	n	n	n	n	n	n
Cc1cc(-c2sccc2Br)nc(-n2cccc2)n1	92.3	n	n	n	n	u	n	n	n	n
SMILES	ABCG2 inh	RGS8-Gao reg	RGS4-Gao reg	ABCB1 block	RGS16-Gao HTS	RGS7-Gao	ABCB1 confirm	ABCG2 single pt	IgMXP3 fluor	CCRF autofluor
C/C(=N\NC(=O)COc1cc(C)cc(C)c1)c1ccc(N2CCOCC2)cc1	91.7	n	n	n	n	n	n	n	n	n
O=C(CSC(=S)N1CCOCC1)Nc1ncc2c(n1)CC(c1ccco1)CC2=O (configuration not stated)	x	n	n	x	n	u	x	x	x	x
CCOc1cc(CNCCSc2nnnn2C)cc(Br)c1OCc1ccc(F)cc1	105.3	n	n	n	n	n	n	n	n	34
CC(C)C(=O)NC(NC1CCS(=O)(=O)C1)C(Cl)(Cl)Cl (configuration not stated)	n	n	n	n	n	n	x	x	x	x
O=S(=O)(c1cccc(F)c1)N1CCc2sccc2C1c1ccc(OC(F)(F)F)cc1 (configuration not stated)	x	n	n	x	n	u	x	x	x	x
O=C(N/N=C\c1ccc(Cl)s1)c1ccc(Cn2cccn2)o1	n	n	n	n	n	n	x	x	x	x
CC(C)CCNC(=O)C(=O)NCc1ccccc1	x	n	n	x	n	u	x	x	x	x
CCN(CC)c1ccc(/C=C2/C(=O)c3ccc(C(=O)O)cc3C2=O)cc1	+	n	n	140.3	n	n	n	n	251	169
COC(=O)[C@@H]1CC[C@H](C)[C@@H](c2ccc(C)cc2)N1C(=O)c1ccc(/C=N/O[C@@H](C)c2cn([C@H](CO)Cc3ccccc3)nn2)cc1	n	n	n	42.5	n	n	n	n	n	n
O=C1Nc2ccccc2Oc2cc([N+](=O)[O-])cc(Oc3ccccc3)c21	88.8	n	n	n	n	n	n	n	19.8	59
CCC(=O)Nc1sc(Cc2ccc3c(c2)OCO3)c(C)c1C(N)=O	x	n	n	x	n	u	x	x	x	x
CCOc1ccc(OCC)c(NC(=O)CN2CCN(C(=O)c3ccco3)CC2)c1	n	n	n	n	n	n	x	x	x	x
Cc1cc(/C=C(\C#N)C(=O)O)c(C)n1CC(C)C	+	n	n	+	n	n	n	n	39.8	n
CCOCCCNc1nc2c(C)cccn2c(=O)c1/C=C1\SC(=S)N(CC(C)C)C1=O	141.0	n	n	48.4	n	n	n	n	43.8	211
O=C(/C=C/c1cccc([N+](=O)[O-])c1)Nc1cccc(NC(=O)c2cccs2)c1	+	n	n	+	n	n	n	n	n	n
Cc1nn(-c2ccc(Cl)cc2)c(NC(=O)C(C)C)c(-c2ccccc2)c1=O	x	n	n	x	n	u	x	x	x	x
